The term inhibition denotes the relative decrease from the control value, in per cent.

Assay [1] has as its target T1, Monoglyceride lipase (Mus musculus) (UniProt O35678).
T1 sequence (whole entry): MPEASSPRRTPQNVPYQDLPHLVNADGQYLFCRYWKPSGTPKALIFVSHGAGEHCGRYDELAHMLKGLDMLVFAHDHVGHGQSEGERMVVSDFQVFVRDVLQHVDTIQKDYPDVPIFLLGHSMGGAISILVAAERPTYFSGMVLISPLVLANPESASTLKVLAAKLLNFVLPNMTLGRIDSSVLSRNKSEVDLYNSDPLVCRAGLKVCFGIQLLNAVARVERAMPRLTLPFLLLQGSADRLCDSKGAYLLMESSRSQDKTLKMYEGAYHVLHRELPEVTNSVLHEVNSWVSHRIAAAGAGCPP
The assay can be described thus: In-vivo inhibition of mouse MAGL assessed as effect on stearic level in brain at 5 mg/kg, ip measured after 1 hr by LC-MS/MS analysis. It is filed as functional, organism-based. A digest of the protocol:
(§1)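 Adult male mice received 5 mg/kg i.p. (n = 3/group), DMSO vehicle. Killed at 1 h. Half-brains used for lipid analysis by LC-MS; the other half homogenised for MAGL activity assay. Compared with vehicle by two-tailed t-test.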

In assay [2] the target is T1, Monoglyceride lipase (Mus musculus). As to the kind of experiment: In-vivo inhibition of mouse MAGL assessed as effect on OEA level in brain at 5 mg/kg, ip measured after 1 hr by LC-MS/MS analysis. The class given is functional, organism-based. Summed up: as §1
The target of assay [3] is T2, Lysophosphatidylserine lipase ABHD12 (Mus musculus) (UniProt Q99LR1).
T2 sequence (whole entry): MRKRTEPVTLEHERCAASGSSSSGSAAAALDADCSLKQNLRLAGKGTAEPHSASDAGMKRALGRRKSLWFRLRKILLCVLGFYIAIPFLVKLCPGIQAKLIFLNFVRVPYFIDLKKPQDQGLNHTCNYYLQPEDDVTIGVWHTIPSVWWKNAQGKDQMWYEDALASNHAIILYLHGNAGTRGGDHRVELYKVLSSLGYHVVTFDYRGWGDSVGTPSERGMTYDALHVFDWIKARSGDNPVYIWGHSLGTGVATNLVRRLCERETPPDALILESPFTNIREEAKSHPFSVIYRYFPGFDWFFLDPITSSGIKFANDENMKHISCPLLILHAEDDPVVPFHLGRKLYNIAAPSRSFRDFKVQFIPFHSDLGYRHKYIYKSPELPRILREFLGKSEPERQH
As to the kind of experiment: Binding affinity to mouse brain ABHD12 at 0.1 to 1 uM incubated for 30 mins in presence of g MB064 by ABPP assay. It is filed as tissue-based. The conditions noted are these: dose 0.1-1 µM. A digest of the protocol:
(§2)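 Male C57Bl/6J mouse brain (27 weeks) homogenised; membrane and cytosol fractions separated and diluted to 2.0 mg/mL. Samples incubated with compound (0.1 or 1 µM final) or 2.5% DMSO for 30 min at RT. Probes MB064 and FP-Bodipy (100 nM each) added for 10 min. SDS-PAGE with in-gel fluorescence; Coomassie staining as loading control.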

The target in assay [4] is Cannabinoid receptor 1 (Homo sapiens) (UniProt P21554). As to the kind of experiment: Agonist activity at CB1 receptor (unknown origin) at 10 uM. It is filed as functional.
In assay [5] the target is T1, Monoglyceride lipase (Mus musculus). The assay can be described thus: In-vivo inhibition of mouse MAGL assessed as effect on docosahexaenoic level in brain at 5 mg/kg, ip measured after 1 hr by LC-MS/MS analysis. It is filed as functional, organism-based. Summed up:
as §1

Assay [6] has the same target. The assay can be described thus: In-vivo inhibition of mouse MAGL assessed as decrease in arachidonic acid level in brain at 5 mg/kg, ip measured after 1 hr by LC-MS/MS analysis. The class given is functional, organism-based. A digest of the protocol: as §1
For a further assay, the target named is Cannabinoid receptor 2 (Homo sapiens, UniProt P34972). As to the kind of experiment: Agonist activity at human CB2 receptor at 10 uM by TR-FRET assay. The class given is functional. (TR-FRET usually uses a lanthanide donor and a delayed reading to cut background.)
Assay [7] concerns the target Kappa-type opioid receptor (Homo sapiens) (UniProt P41145). The assay can be described thus: Agonist activity at human KOP at 10 uM relative to control. The class given is functional. The conditions noted are these: filed as agonist.
In assay [8] the target is T1, Monoglyceride lipase (Mus musculus). The assay can be described thus: In-vivo inhibition of MAGL activity in brain of mouse at 5 mg/kg, ip measured after 1 hrs by LC-MS analysis. The class given is functional, organism-based. A digest of the protocol: as §1
For assay [9] the target is unchanged. As to the kind of experiment: In-vivo inhibition of mouse MAGL assessed as fold increase in 2-AG content in brain at 5 mg/kg, ip measured after 1 hr by LC-MS/MS analysis. It is filed as functional, organism-based. Summed up: as §1
For assay [10] the target is unchanged. The assay can be described thus: In-vivo inhibition of mouse MAGL assessed as effect on PEA level in brain at 5 mg/kg, ip measured after 1 hr by LC-MS/MS analysis. It is filed as functional, organism-based. Summed up:
as §1

For assay [11] the target is unchanged. The assay can be described thus: In-vivo inhibition of mouse MAGL assessed as effect on oleic level in brain at 5 mg/kg, ip measured after 1 hr by LC-MS/MS analysis. It is filed as functional, organism-based. A digest of the protocol: as §1
Assay [12] has the same target. As to the kind of experiment: In-vivo inhibition of mouse MAGL assessed as effect on AEA level in brain at 5 mg/kg, ip measured after 1 hr by LC-MS/MS analysis. It is filed as functional, organism-based. Summed up: as §1
The target is the same in assay [13]. As to the kind of experiment: In-vivo inhibition of ip dosed mouse MAGL assessed as increase in 2-Ag level measured after 1 hr by LC-MS/MS analysis. The class given is functional, organism-based. The settings on record: dose 0.2-20 mg/kg. A digest of the protocol: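 Adult male mice dosed i.p. at 0.2, 1, 5 or 20 mg/kg (n = 3/group), vehicle DMSO or PEG/Tween (4:1). Killed at 1 h; brains halved and frozen. One half for 2-AG by LC-MS, the other for MAGL assay on homogenate. t-test against vehicle; two-way ANOVA with Bonferroni post-test.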

The target in assay [14] is Acyl-protein thioesterase 2 (Mus musculus) (UniProt Q9WTL7). The assay can be described thus: Binding affinity to mouse brain LYPLA2 at 0.1 to 1 uM incubated for 30 mins in presence of MB064 by ABPP assay. It is filed as tissue-based. The conditions noted are these: dose 0.1-1 µM. Summed up: as §2
In assay [15] the target is T3, Monoacylglycerol lipase ABHD6 (Mus musculus) (UniProt Q8R2Y0).
T3 sequence (whole entry): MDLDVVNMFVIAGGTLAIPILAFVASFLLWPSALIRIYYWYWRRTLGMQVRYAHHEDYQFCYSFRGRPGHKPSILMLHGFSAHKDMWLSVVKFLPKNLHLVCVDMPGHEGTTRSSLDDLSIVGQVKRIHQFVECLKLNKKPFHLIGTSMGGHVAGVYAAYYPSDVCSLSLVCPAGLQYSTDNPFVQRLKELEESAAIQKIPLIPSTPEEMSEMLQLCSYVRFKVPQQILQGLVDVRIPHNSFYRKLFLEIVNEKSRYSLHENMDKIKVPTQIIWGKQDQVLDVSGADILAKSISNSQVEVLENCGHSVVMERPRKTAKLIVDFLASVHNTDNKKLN
The assay can be described thus: Binding affinity to mouse brain ABHD6 at 0.1 to 1 uM incubated for 30 mins in presence of MB064 by ABPP assay. The class given is tissue-based. The conditions noted are these: dose 0.1-1 µM. A digest of the protocol:
as §2

The target in assay [16] is T1, Monoglyceride lipase (Mus musculus). As to the kind of experiment: In-vivo inhibition of mouse MAGL assessed as effect on palmitic level in brain at 5 mg/kg, ip measured after 1 hr by LC-MS/MS analysis. The class given is functional, organism-based. Summed up: as §1
Assay [17] addresses T4, Monoglyceride lipase (Rattus norvegicus) (UniProt Q8R431).
T4 sequence (whole entry): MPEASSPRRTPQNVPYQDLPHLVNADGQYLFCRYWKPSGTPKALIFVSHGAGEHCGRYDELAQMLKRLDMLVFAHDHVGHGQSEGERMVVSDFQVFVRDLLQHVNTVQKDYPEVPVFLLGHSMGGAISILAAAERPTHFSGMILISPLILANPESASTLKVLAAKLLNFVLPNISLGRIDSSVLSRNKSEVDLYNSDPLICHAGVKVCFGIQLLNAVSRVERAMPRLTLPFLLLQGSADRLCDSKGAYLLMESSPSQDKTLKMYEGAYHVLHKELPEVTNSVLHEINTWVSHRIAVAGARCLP
The assay can be described thus: Inhibition of wild type rat MAGL expressed in human HeLa cells. It is filed as cell-based. The settings on record: time 10.0 min, TDE = time-dependent effect. Summed up: (§3)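 Homogenates of HeLa cells overexpressing wild-type rat MAGL, in 50 mM Tris-HCl pH 8.0 with 0.5 mg/mL fatty-acid-free BSA, 37 °C; 2-OG substrate 10 µM final, oleic acid by LC/MS. Time course: preincubation for varied times, then 30 min with substrate. Dilution: enzyme concentrated 100-fold, preincubated 20 min with 10× IC50-equivalent compound or 1% DMSO, diluted 100-fold into substrate buffer, product followed over 60 min (n = 3).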

The target of assay [18] is T4, Monoglyceride lipase (Rattus norvegicus). As to the kind of experiment: Irreversible inhibition of rat MAGL expressed in human HeLa cells incubated for 60 mins. The class given is cell-based. A digest of the protocol: as §3

Activity calls are given as the source filed them. No cut-off for these calls is given here.

Sequence of Kappa-type opioid receptor (Homo sapiens) (P41145 whole entry): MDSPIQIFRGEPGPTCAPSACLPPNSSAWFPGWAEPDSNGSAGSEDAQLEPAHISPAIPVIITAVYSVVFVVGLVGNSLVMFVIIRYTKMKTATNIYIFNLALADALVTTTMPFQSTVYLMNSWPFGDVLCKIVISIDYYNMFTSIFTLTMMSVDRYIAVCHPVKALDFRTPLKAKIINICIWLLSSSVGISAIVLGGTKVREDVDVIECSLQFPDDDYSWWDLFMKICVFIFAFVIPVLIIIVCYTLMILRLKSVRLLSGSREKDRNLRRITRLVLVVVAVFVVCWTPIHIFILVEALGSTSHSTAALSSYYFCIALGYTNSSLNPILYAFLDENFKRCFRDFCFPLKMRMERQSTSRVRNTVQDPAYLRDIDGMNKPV
Sequence of Acyl-protein thioesterase 2 (Mus musculus) (Q9WTL7 whole entry): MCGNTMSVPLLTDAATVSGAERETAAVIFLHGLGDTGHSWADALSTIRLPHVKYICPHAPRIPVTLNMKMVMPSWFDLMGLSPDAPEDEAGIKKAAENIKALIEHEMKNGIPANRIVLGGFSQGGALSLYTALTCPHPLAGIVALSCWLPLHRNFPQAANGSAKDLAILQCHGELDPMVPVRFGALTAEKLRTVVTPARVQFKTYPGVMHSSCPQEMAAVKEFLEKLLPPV
Sequence of Cannabinoid receptor 1 (Homo sapiens) (P21554 whole entry): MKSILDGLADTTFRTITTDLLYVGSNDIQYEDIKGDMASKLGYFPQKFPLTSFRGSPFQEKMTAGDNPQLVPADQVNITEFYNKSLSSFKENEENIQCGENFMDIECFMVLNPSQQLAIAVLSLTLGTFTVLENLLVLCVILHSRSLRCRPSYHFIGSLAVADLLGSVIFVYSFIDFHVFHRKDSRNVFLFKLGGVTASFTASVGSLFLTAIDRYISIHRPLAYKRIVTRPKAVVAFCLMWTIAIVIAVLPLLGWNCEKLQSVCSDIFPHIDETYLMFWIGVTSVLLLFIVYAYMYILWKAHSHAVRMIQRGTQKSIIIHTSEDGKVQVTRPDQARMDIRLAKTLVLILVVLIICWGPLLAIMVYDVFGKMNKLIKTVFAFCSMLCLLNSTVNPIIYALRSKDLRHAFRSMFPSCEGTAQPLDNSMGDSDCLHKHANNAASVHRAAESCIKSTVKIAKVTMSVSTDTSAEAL
Sequence of Cannabinoid receptor 2 (P34972 whole entry): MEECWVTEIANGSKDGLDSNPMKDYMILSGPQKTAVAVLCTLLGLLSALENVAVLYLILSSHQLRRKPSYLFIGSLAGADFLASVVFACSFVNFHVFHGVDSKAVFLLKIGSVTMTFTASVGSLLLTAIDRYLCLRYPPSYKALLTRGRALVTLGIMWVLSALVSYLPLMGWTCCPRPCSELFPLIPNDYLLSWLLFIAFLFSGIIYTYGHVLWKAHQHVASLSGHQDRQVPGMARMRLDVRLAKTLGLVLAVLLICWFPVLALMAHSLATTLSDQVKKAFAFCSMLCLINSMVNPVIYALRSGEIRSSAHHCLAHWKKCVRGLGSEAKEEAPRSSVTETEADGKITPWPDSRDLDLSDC

With `O=C1[C@H](c2ccc(F)cc2)[C@@H](c2ccc3c(c2)OCO3)N1C1CCN(C(=O)n2nnc3ccccc32)CC1` (racemic), the inhibition result in assay [1], in [5], in assay [6], in assay [11], in [16] and in [18] was “Active” each time. Besides, the inhibition entry in assay [2] is “Dose-Dependent Effect”; in assay [8], 50%; in assay [10], “Dose-Dependent Effect”; in assay [12] it was “Dose-Dependent Effect”; in assay [13], “Dose-Dependent Effect”; in assay [17] it was “Tde”. The result in assay [3], in [14] and in assay [15] was Active. Also, the outcome (in assay [4]; at Cannabinoid receptor 2) was inactive. Also, the Activity in assay [7] came to 73%. Moreover, in assay [9], the fold change (FC) was more than 40.
